Data as given in ChEMBL document CHEMBL1127345, “Synthesis, binding properties, and 18F labeling of fluorocarazolol, a high-affinity beta-adrenergic receptor antagonist” (J Med Chem, 1994).

Key:
Mus musculus [1] = experiment: The in vivo tissue distribution of mouse blood without Propranolol preadministration in 90 min, value was fractional dose per fractional body weight of the organ; conditions: 1.5 h
Mus musculus [2] = experiment: The in vivo tissue distribution of mouse heart with Propranolol administration after 90 min, value was fractional dose per fractional body weight of the organ; assay type: ADME, organism-based; conditions: 1.5 h
Method in brief: (§1)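 Male CF-1 mice (25–30 g), anesthetised with 2 mg sodium pentobarbital ip 30 min before tracer. Where blocked, propranolol iv via tail vein (0.1 mL of […]; […]) about 30 min before tracer. Tracer given by tail vein, 0.1 mL at 1–2 mCi/mL. Mice killed by cervical dislocation at set times, organs weighed and counted. %ID/g × body weight/100 gives unitless uptake. Heart, brain, blood, lung, kidney, liver and bone n=5; average ± SD.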

Mus musculus [3] = experiment: The in vivo tissue distribution of mouse liver without Propranolol preadministration in 20 min, value was fractional dose per fractional body weight of the organ
Mus musculus [4] = experiment: The in vivo tissue distribution of mouse bone with Propranolol administration after 60 min, value was fractional dose per fractional body weight of the organ; assay type: ADME, organism-based, Bone element; conditions: 1 h
Method in brief: as §1

| SMILES | Dose/organ (Mus musculus [1]) | Dose/organ (Mus musculus [2]) | Dose/organ (Mus musculus [3]) | Dose/organ (Mus musculus [4]) |
| --- | --- | --- | --- | --- |
| CC(C[18F])NC[C@H](O)COc1cccc2[nH]c3ccccc3c12 (stereo partly drawn) | 0.66 | 0.35 | 2.54 | 1.1 |
| CC(C[18F])NC[C@@H](O)COc1cccc2[nH]c3ccccc3c12 (stereo partly drawn) | 0.43 | 0.48 | 4 | 1.15 |
